Among the data in ChEMBL document CHEMBL1124758, “Renin inhibitory peptides. A beta-aspartyl residue as a replacement for the histidyl residue at the P-2 site” (J Med Chem, 1990) are IC50 values, retold here.

The assay concerns the target T1, Renin (Homo sapiens, UniProt P00797).
T1 sequence (P00797 whole entry): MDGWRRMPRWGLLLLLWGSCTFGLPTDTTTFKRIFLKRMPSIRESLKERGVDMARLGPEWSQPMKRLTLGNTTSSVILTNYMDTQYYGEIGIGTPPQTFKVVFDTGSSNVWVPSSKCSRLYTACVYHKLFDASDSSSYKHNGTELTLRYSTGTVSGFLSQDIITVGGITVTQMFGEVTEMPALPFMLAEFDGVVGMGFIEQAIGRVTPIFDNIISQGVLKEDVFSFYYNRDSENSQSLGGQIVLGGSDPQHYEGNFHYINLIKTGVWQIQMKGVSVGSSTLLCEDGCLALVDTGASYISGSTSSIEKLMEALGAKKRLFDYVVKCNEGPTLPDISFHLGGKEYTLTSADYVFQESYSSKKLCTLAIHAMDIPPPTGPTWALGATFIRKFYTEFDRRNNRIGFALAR
The assay is described as follows: Inhibition of human plasma renin at pH 6. It counts as cell-free. Summed up: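 Human plasma incubated with phenylmethanesulfonyl fluoride and maleate buffer (pH 6.0) plus peptide in 1% Tween 80/water vehicle, 90 min at 37 °C, for angiotensin I generation. Angiotensin I measured by radioimmunoassay kit. Percent inhibition from plasma renin activity versus control tubes. IC50 estimated from semilog plot of three or four peptide concentrations.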

`CC[C@@H](C)[C@H](NC(=O)[C@@H](CC(O)[C@H](CC1CCCCC1)NC(=O)[C@@H](CC(=O)O)NC(=O)Cc1ccccc1)C(C)C)C(=O)N(C)c1ccccn1` (some centres undefined) returned an IC50 of 2 nM.

`CC[C@@H](C)[C@H](NC(=O)[C@@H](CC(O)[C@H](CC(C)C)NC(=O)[C@@H](CC(=O)O)NC(=O)Cc1ccccc1)C(C)C)C(=O)N(C)c1ccccn1` (some centres undefined) displayed an IC50 of 3.5 nM.

Turning to `CC[C@@H](C)[C@H](NC(=O)[C@@H](CC(O)[C@H](CC(C)C)NC(=O)C(CC(=O)O)NC(=O)Cc1ccccc1)C(C)C)C(=O)N(C)c1ccccn1` (stereo in doubt), the IC50 worked out at 17 nM.

Compound `CC[C@@H](C)[C@H](NC(=O)[C@@H](CC(O)[C@H](CC(C)C)NC(=O)C(C(=O)COc1ccccc1)C(O)C(=O)O)C(C)C)C(=O)N(C)c1ccccn1` (some centres undefined) registered an IC50 of 0.7 nM.

On to `CC[C@@H](C)[C@H](NC(=O)[C@@H](CC(O)[C@H](CC(C)C)NC(=O)[C@H](Cc1c[nH]cn1)NC(=O)COc1ccccc1)C(C)C)C(=O)N(C)c1ccccn1` (some centres undefined), for which the IC50 was 8.5 nM.

Take `CC[C@@H](C)CNC(=O)[C@@H](CC(O)[C@H](CC(C)C)NC(=O)C(C(=O)COc1ccccc1)C(O)C(=O)O)C(C)C` (some centres undefined): the IC50 was 2.2 nM.

In turn, `CC[C@@H](C)[C@H](NC(=O)[C@@H](CC(O)[C@H](CC(C)C)NC(=O)[C@@H](CC(=O)O)NC(=O)COc1ccccc1)C(C)C)C(=O)N(C)c1ccccn1` (some centres undefined) had an IC50 of 1.9 nM.

In turn, `CC[C@@H](C)[C@H](NC(=O)[C@@H](CC(O)[C@H](CC1CCCCC1)NC(=O)[C@@H](CC(=O)O)NC(=O)COc1ccccc1)C(C)C)C(=O)N(C)c1ccccn1` (some centres undefined) yielded an IC50 of 0.34 nM.

Consider `CC[C@@H](C)[C@H](NC(=O)[C@@H](CC(O)[C@H](CC(C)C)NC(=O)C(C(=O)Cc1ccccc1)C(O)C(=O)O)C(C)C)C(=O)N(C)c1ccccn1` (some centres undefined), for which the IC50 was found to be 1.2 nM.

As to `CC[C@@H](C)[C@H](NC(=O)[C@@H](CC(O)[C@H](CC(C)C)NC(=O)[C@H](Cc1c[nH]cn1)NC(=O)Cc1ccccc1)C(C)C)C(=O)N(C)c1ccccn1` (some centres undefined), the midpoint of inhibition, the IC50, lay at 220 nM.

Compound `CC[C@@H](C)CNC(=O)[C@@H](CC(O)[C@H](CC(C)C)NC(=O)[C@@H](CC(=O)O)NC(=O)COc1ccccc1)C(C)C` (some centres undefined) displayed an IC50 of 20 nM.

For `CC[C@@H](C)CNC(=O)[C@@H](CC(O)[C@H](CC1CCCCC1)NC(=O)C(C(=O)COc1ccccc1)C(O)C(=O)O)C(C)C` (some centres undefined), it took 3.6 nM to reach half-maximal inhibition (IC50).

Regarding `CC[C@@H](C)CNC(=O)[C@@H](CC(O)[C@H](CC(C)C)NC(=O)C(C(=O)Cc1ccccc1)C(O)C(=O)O)C(C)C` (some centres undefined), 6 nM corresponded to half-maximal inhibition (IC50).

In the case of `CC[C@@H](C)CNC(=O)[C@@H](NC(O)[C@@H](CC(=O)[C@H](CC(=O)O)NC(=O)COc1ccccc1)CC1CCCCC1)C(C)C` (some centres undefined), the IC50 is 5.2 nM.
